Experimental data reported in ChEMBL document CHEMBL1155459, “On-bead screening of a combinatorial fumaric acid derived peptide library yields antiplasmodial cysteine protease inhibitors with unusual peptide sequences” (J Med Chem, 2009).
Square brackets hold non-standard residues; d marks the D form. Peptide text beside a SMILES is read from it. * marks the point of attachment. Fumaroyl(AlaGlyPheOH) = C[C@H](NC(=O)/C=C/C(=O)*)C(=O)NCC(=O)N[C@@H](Cc1ccccc1)C(=O)O; Chg = N[C@H](C(=O)O)C1CCCCC1; Dap = NC[C@H](N)C(=O)O

What was measured:
[1] = molecular target: Rhodesain (Trypanosoma brucei rhodesiense) (UniProt Q95PM0); assay: Inhibition of Trypanosoma brucei rhodesiense rhodesain after 12 hrs by fluorescence spectroscopy-based on-bead assay; set-up: concentration or dose not given beside the values; conditions: concentration not given here
Method in brief: (§1)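 Library members on resin (PEGA, theoretical loading 0.40 mmol/g; added as DMSO suspension, 0.64 mM final inhibitor) preincubated with enzyme 12 h, then Cbz-Phe-Arg-AMC 40 μM added; AMC release followed by fluorescence (ex 380/em 460 nm). Kinetics compared with inhibitor-free amino-PEGA resin.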

[2] = Inhibition of Plasmodium falciparum falcipain-2 after 12 hrs by fluorescence spectroscopy-based on-bead assay; set-up: concentration or dose not given beside the values; conditions: concentration not given here; method in brief: as §1

Rhodesain (Trypanosoma brucei rhodesiense), sequence (Q95PM0 1-450): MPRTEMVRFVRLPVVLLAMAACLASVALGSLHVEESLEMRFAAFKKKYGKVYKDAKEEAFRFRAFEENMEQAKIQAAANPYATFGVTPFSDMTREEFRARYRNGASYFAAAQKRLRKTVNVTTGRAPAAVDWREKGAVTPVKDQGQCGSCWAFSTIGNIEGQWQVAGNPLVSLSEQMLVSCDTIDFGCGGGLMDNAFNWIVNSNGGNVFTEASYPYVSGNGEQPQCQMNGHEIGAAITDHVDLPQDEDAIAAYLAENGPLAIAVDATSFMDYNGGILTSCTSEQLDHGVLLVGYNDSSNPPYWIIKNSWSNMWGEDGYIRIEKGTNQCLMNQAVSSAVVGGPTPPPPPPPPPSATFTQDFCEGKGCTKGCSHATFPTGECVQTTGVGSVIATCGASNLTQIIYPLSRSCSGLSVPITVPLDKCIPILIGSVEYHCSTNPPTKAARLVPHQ

SMILES	inhibition [1]	inhibition [2]
CC(=O)NC[C@H](NC(=O)/C=C/C(=O)NCC(=O)NCC(=O)N[C@@H](Cc1ccccc1)C(=O)O)C(=O)N[C@@H](Cc1ccccc1)C(=O)N[C@@H](C)C(=O)N[C@H](C(N)=O)C(C)C (HELM PEPTIDE1{[O=C(/C=C/C(=O)[*:2])NCC(=O)NCC(=O)N[C@@H](Cc1ccccc1)C(=O)O].[O=C([C@H](CN[*:3])N[*:1])[*:2]].F.A.V.[am]}|PEPTIDE2{[ac]}$PEPTIDE1,PEPTIDE2,2:R3-1:R2$$$V2.0)	15%	45%
CC(=O)NC[C@H](NC(=O)/C=C/C(=O)N[C@@H](C)C(=O)NCC(=O)N[C@@H](Cc1ccccc1)C(=O)O)C(=O)N[C@@H](CC(C)C)C(=O)N[C@H](C(=O)N[C@H](C(N)=O)C(C)C)C(C)C (HELM PEPTIDE1{[C[C@H](NC(=O)/C=C/C(=O)[*:2])C(=O)NCC(=O)N[C@@H](Cc1ccccc1)C(=O)O].[O=C([C@H](CN[*:3])N[*:1])[*:2]].L.V.V.[am]}|PEPTIDE2{[ac]}$PEPTIDE1,PEPTIDE2,2:R3-1:R2$$$V2.0)	60%	35%
CC(=O)NC[C@H](NC(=O)/C=C/C(=O)N[C@@H](C)C(=O)NCC(=O)N[C@@H](Cc1ccccc1)C(=O)O)C(=O)N[C@H](C(=O)N[C@H](C(=O)N[C@H](C(N)=O)C(C)C)C(C)C)C1CCCCC1 ({Fumaroyl(AlaGlyPheOH)}-[Dap](Ac)[Chg]VV-NH2)	46%	40%
CC(C)[C@H](NC(=O)[C@H](C)NC(=O)[C@@H](NC(=O)[C@H](CC(N)=O)NC(=O)/C=C/C(=O)NCC(=O)NCC(=O)N[C@@H](Cc1ccccc1)C(=O)O)c1ccccc1)C(N)=O (HELM PEPTIDE1{[O=C(/C=C/C(=O)[*:2])NCC(=O)NCC(=O)N[C@@H](Cc1ccccc1)C(=O)O].N.[Phg].A.V.[am]}$$$$V2.0)	48%	64%
CC[C@H](C)[C@H](NC(=O)[C@H](CNC(C)=O)NC(=O)/C=C/C(=O)N[C@@H](C)C(=O)NCC(=O)N[C@@H](Cc1ccccc1)C(=O)O)C(=O)N[C@@H](CC(C)C)C(=O)N[C@H](C(N)=O)C(C)C (HELM PEPTIDE1{[C[C@H](NC(=O)/C=C/C(=O)[*:2])C(=O)NCC(=O)N[C@@H](Cc1ccccc1)C(=O)O].[O=C([C@H](CN[*:3])N[*:1])[*:2]].I.L.V.[am]}|PEPTIDE2{[ac]}$PEPTIDE1,PEPTIDE2,2:R3-1:R2$$$V2.0)	61%	32%
CC[C@H](C)[C@H](NC(=O)[C@H](CCC(N)=O)NC(=O)/C=C/C(=O)NCC(=O)NCC(=O)N[C@@H](Cc1ccccc1)C(=O)O)C(=O)N[C@@H](CC(C)C)C(=O)N[C@H](C(N)=O)C(C)C (HELM PEPTIDE1{[O=C(/C=C/C(=O)[*:2])NCC(=O)NCC(=O)N[C@@H](Cc1ccccc1)C(=O)O].Q.I.L.V.[am]}$$$$V2.0)	52%	44%
CC[C@H](C)[C@H](NC(=O)[C@H](CNC(C)=O)NC(=O)/C=C/C(=O)N[C@@H](C)C(=O)NCC(=O)N[C@@H](Cc1ccccc1)C(=O)O)C(=O)N[C@H](C(=O)N[C@H](C(N)=O)C(C)C)C(C)C (HELM PEPTIDE1{[C[C@H](NC(=O)/C=C/C(=O)[*:2])C(=O)NCC(=O)N[C@@H](Cc1ccccc1)C(=O)O].[O=C([C@H](CN[*:3])N[*:1])[*:2]].I.V.V.[am]}|PEPTIDE2{[ac]}$PEPTIDE1,PEPTIDE2,2:R3-1:R2$$$V2.0)	49%	52%
CC(C)C[C@H](NC(=O)[C@H](C)NC(=O)/C=C/C(=O)N[C@@H](C)C(=O)NCC(=O)N[C@@H](Cc1ccccc1)C(=O)O)C(=O)N[C@@H](C)C(=O)N[C@H](C(N)=O)C(C)C (HELM PEPTIDE1{[C[C@H](NC(=O)/C=C/C(=O)[*:2])C(=O)NCC(=O)N[C@@H](Cc1ccccc1)C(=O)O].A.L.A.V.[am]}$$$$V2.0)	31%	62%
CC(C)[C@H](NC(=O)[C@@H](NC(=O)[C@H](Cc1ccccc1)NC(=O)[C@H](CC(N)=O)NC(=O)/C=C/C(=O)N[C@@H](C)C(=O)NCC(=O)N[C@@H](Cc1ccccc1)C(=O)O)C(C)C)C(N)=O (HELM PEPTIDE1{[C[C@H](NC(=O)/C=C/C(=O)[*:2])C(=O)NCC(=O)N[C@@H](Cc1ccccc1)C(=O)O].N.F.V.V.[am]}$$$$V2.0)	53%	54%
